Our source for the Activity and CC50 values is ChEMBL document CHEMBL1142244, “Cytotoxic constituents from the fruiting branches of Callicarpa americana collected in southern Florida” (J Nat Prod, 2007).

≈ marks a conversion by molar mass, not a printed value. Some results are limits rather than exact numbers.

The test system of one series is TERT-RPE1. As to the kind of experiment: (§1) Cytotoxicity against human TERT-RPE1 cells. The format is cell-based. To be noted: tert-rpe1.
Series [1] has as its system MCF7. Put plainly: (§2) Cytotoxicity against human MCF7 cells. To be noted: mcf7. The format is cell-based.
In another series the test system is Col2. Put plainly: (§3) Cytotoxicity against human Col2 cells. The format is cell-based. To be noted: col2.
The test system of the next series is HUVEC. Put plainly: (§4) Cytotoxicity against human HUVEC cells. The format is cell-based. As to conditions: huvec; call rule not given here.
Series [2] has as its system LNCaP. Put plainly: (§5) Cytotoxicity against human LNCaP cells. The format is cell-based. As to conditions: lncap.
Series [3] deals with Lu1. As to the kind of experiment: (§6) Cytotoxicity against human Lu1 cells. The format is cell-based. As to conditions: lu1.
Series [4] is described as follows: as §1. The format is cell-based. To be noted: TERT-RPE1 cells, read-out: ED50 (the source's name).
Series [5] is described as follows: as §2. The format is cell-based. To be noted: MCF7 cells, read-out: ED50 (the source's name).
A short description of series [6]: as §3. To be noted: Col2 cells, read-out: ED50 (the source's name). The format is cell-based.
Series [7] in a line: as §4. The format is cell-based. As to conditions: HUVEC cells, read-out: ED50 (the source's name).
Series [8] can be described thus: as §5. The format is cell-based. To be noted: LNCaP cells, read-out: ED50 (the source's name).
Series [9] in a line: as §6. The format is cell-based. As to conditions: Lu1 cells, read-out: ED50 (the source's name).
Series [10] deals with Lu1. Put plainly: Cytotoxicity against human Lu1 cells xenografted in NCr nu/nu athymic mouse at 12.5 mg/kg, ip by hollow fiber assay. The format is organism-based. Set-up: dose 12.5 mg/kg, route intraperitoneal. To be noted: in vivo. Put shortly:
(§7)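 Female-unspecified NCr nu/nu athymic mice, five to six weeks old. LNCaP, Lu1 and MCF-7 cells were sealed in semi-porous hollow fibres and implanted at intraperitoneal and subcutaneous sites, each mouse carrying all three lines at both sites. Compound was given i.p. at 6.25, 12.5, 25 or 50 mg/kg, with three mice per dose group.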

Series [11] deals with Lu1. Put plainly: Cytotoxicity against human Lu1 cells xenografted in NCr nu/nu athymic mouse at 25 mg/kg, ip by hollow fiber assay. To be noted: in vivo. Set-up: dose 25 mg/kg, route intraperitoneal. The format is organism-based. Put shortly:
as §7

The test system of series [12] is Lu1. As to the kind of experiment: Cytotoxicity against human Lu1 cells xenografted in NCr nu/nu athymic mouse at 50 mg/kg, ip by hollow fiber assay. To be noted: in vivo. The format is organism-based. Also noted: dose 50 mg/kg, route intraperitoneal. An outline of the steps:
as §7

For series [13], the system named is LNCaP. Put plainly: Cytotoxicity against human LNCaP cells xenografted in NCr nu/nu athymic mouse at 25 mg/kg, ip by hollow fiber assay. The format is organism-based. Also noted: dose 25 mg/kg, route intraperitoneal. As to conditions: in vivo. Put shortly:
as §7

Series [14] relates to LNCaP. Put plainly: Cytotoxicity against human LNCaP cells xenografted in NCr nu/nu athymic mouse at 50 mg/kg, ip by hollow fiber assay. The format is organism-based. Set-up: dose 50 mg/kg, route intraperitoneal. As to conditions: in vivo. Put shortly:
as §7

Series [15] relates to MCF7. Put plainly: Cytotoxicity against human MCF7 cells xenografted in NCr nu/nu athymic mouse at 50 mg/kg, ip by hollow fiber assay. The format is organism-based. Also noted: dose 50 mg/kg, route intraperitoneal. As to conditions: in vivo. Put shortly:
as §7

Series [16] concerns Lu1. Put plainly: Cytotoxicity against human Lu1 cells xenografted in NCr nu/nu athymic mouse at 6.25 mg/kg, ip by hollow fiber assay. The format is organism-based. Set-up: dose 6.25 mg/kg, route intraperitoneal. To be noted: in vivo. An outline of the steps: as §7
Series [17] relates to MCF7. Put plainly: Cytotoxicity against human MCF7 cells xenografted in NCr nu/nu athymic mouse at 25 mg/kg, ip by hollow fiber assay. The format is organism-based. Also noted: dose 25 mg/kg, route intraperitoneal. As to conditions: in vivo. An outline of the steps: as §7
The test system of series [18] is MCF7. Put plainly: Cytotoxicity against human MCF7 cells xenografted in NCr nu/nu athymic mouse at 6.25 mg/kg, ip by hollow fiber assay. The format is organism-based. Also noted: dose 6.25 mg/kg, route intraperitoneal. To be noted: in vivo. Put shortly: as §7
In series [19] the test system is LNCaP. Put plainly: Cytotoxicity against human LNCaP cells xenografted in NCr nu/nu athymic mouse at 6.25 mg/kg, ip by hollow fiber assay. The format is organism-based. Set-up: dose 6.25 mg/kg, route intraperitoneal. To be noted: in vivo. An outline of the steps:
as §7

Series [20] relates to MCF7. As to the kind of experiment: Cytotoxicity against human MCF7 cells xenografted in NCr nu/nu athymic mouse at 12.5 mg/kg, ip by hollow fiber assay. The format is organism-based. As to conditions: in vivo. Also noted: dose 12.5 mg/kg, route intraperitoneal. Put shortly:
as §7

In series [21] the test system is LNCaP. As to the kind of experiment: Cytotoxicity against human LNCaP cells xenografted in NCr nu/nu athymic mouse at 12.5 mg/kg, ip by hollow fiber assay. The format is organism-based. Also noted: dose 12.5 mg/kg, route intraperitoneal. To be noted: in vivo. An outline of the steps:
as §7

Consider `C=C1[C@@H](O)CC[C@@H]2[C@@](C)(CCC3=CC(=O)O[C@H]3O)[C@H](C)CC[C@@]12C`, for which the Activity result in the series with TERT-RPE1, with MCF7 [1], in the series with Col2, in the series with HUVEC, with LNCaP [2] and in the series with Lu1 [3] was “Not Active” throughout.
On to `CC1=C(C=O)C[C@@H]2[C@@](C)(CCC3=CC(=O)OC3O)[C@H](C)CC[C@@]12C` (some centres not stated), for which the CC50 in series [4] came out at 1.9 µg/mL (≈ 5.72 µM); in series [5], 3.9 µg/mL (≈ 11.7 µM); in series [6], 9 µg/mL (≈ 27.1 µM); in series [7] it was 9.8 µg/mL (≈ 29.5 µM); in [8], 4.5 µg/mL (≈ 13.5 µM); in series [9] it was 8.7 µg/mL (≈ 26.2 µM).
`C=C1[C@@H](O)CC[C@@H]2[C@@](C)(C[C@H](O)C3=CC(=O)OC3)[C@H](C)CC[C@@]12C`: the Activity entry with TERT-RPE1, in the series with MCF7 [1], with Col2, with HUVEC, in the series on LNCaP [2] and with Lu1 [3] was “Not Active” each time.
With `CC1=CCC[C@@H]2[C@@](C)(C[C@H](O)C3=CC(=O)O[C@H]3O)[C@H](C)CC[C@@]12C`, the CC50 in series [4] amounted to 1.9 µg/mL (≈ 5.68 µM); in [6], 2.3 µg/mL (≈ 6.88 µM); in [7], 1.8 µg/mL (≈ 5.38 µM); in series [8], 4.1 µg/mL (≈ 12.3 µM); in series [9], 2.4 µg/mL (≈ 7.18 µM). The Activity result in the series with Lu1 [10], in the series on Lu1 [11], with Lu1 [12], in the series with LNCaP [13], in the series with LNCaP [14] and in the series with MCF7 [15] was “Not Active” throughout. In addition, the Activity entry in the series on Lu1 [16], in the series on MCF7 [17], with MCF7 [18], with LNCaP [19], in the series with MCF7 [20] and in the series on LNCaP [21] was “Not Active” in each case.
In the case of `CC1=CCC[C@@H]2[C@@](C)(CCC3=CC(=O)O[C@H]3O)[C@H](C)CC[C@@]12C`, the CC50 was 3.5 µg/mL (≈ 11 µM) in [5], 4.1 µg/mL (≈ 12.9 µM) in series [7], 3.3 µg/mL (≈ 10.4 µM) in series [8] and 3.7 µg/mL (≈ 11.6 µM) in series [9].
In the case of `CC1=CCC[C@@H]2[C@@](C)(C[C@H](O)C3=CC(=O)OC3)[C@H](C)CC[C@@]12C`, the Activity result in the series with TERT-RPE1, in the series with MCF7 [1], in the series on Col2, in the series with HUVEC, in the series on LNCaP [2] and with Lu1 [3] was “Not Active” in each case.
Regarding `C[C@@H]1CC[C@]2(C(=O)O)CC[C@]3(C)C(=CC[C@@H]4[C@@]5(C)C[C@@H](O)[C@@H](O)C(C)(C)[C@@H]5CC[C@]43C)[C@@H]2[C@]1(C)O` [EUSCAPHIC ACID], the Activity entry in the series on TERT-RPE1, in the series with MCF7 [1], in the series with Col2, in the series on HUVEC, in the series with LNCaP [2] and with Lu1 [3] was “Not Active” each time.
For `CO[C@@H]1OC(=O)C=C1[C@@H](O)C[C@@]1(C)[C@H](C)CC[C@@]2(C)C(C)=CCC[C@H]12`, the Activity result in the series on TERT-RPE1, with MCF7 [1], with Col2, with HUVEC, in the series on LNCaP [2] and with Lu1 [3] was “Not Active” each time.
Turning to `COc1ccc(-c2cc(=O)c3c(O)cc(OC)cc3o2)cc1`, the Activity result with TERT-RPE1, in the series on MCF7 [1], in the series with Col2, in the series on HUVEC, with LNCaP [2] and in the series with Lu1 [3] was “Not Active” in each case.
As to `CC1=CCC[C@@H]2[C@@](C)(/C=C/C3=CC(=O)O[C@H]3O)[C@H](C)CC[C@@]12C`, the CC50 in series [5] is 2.7 µg/mL (≈ 8.53 µM); in [7] it was 1.2 µg/mL (≈ 3.79 µM); in series [8] it was 2.5 µg/mL (≈ 7.9 µM); in [9], 2.6 µg/mL (≈ 8.22 µM).
In the case of `CC1(C)C(=O)CC[C@@]2(C)[C@H]1CC[C@@]13C[C@H](CC[C@@H]12)[C@@](O)(CO)C3` [CALLITERPENONE], the Activity entry in the series with TERT-RPE1, in the series with MCF7 [1], with Col2, in the series on HUVEC, in the series with LNCaP [2] and with Lu1 [3] was “Not Active” in each case.
In the case of `CC1=CCC[C@@H]2[C@@](C)(C[C@H](O)C3=CCOC3=O)[C@H](C)CC[C@@]12C`, the CC50 in [5] turned out to be 2.8 µg/mL (≈ 8.79 µM); in series [8] it was 3.3 µg/mL (≈ 10.4 µM); in series [9], 2.9 µg/mL (≈ 9.11 µM).
Turning to `COc1cc(O)c2c(=O)cc(-c3ccc(O)cc3)oc2c1` [GENKWANIN], the CC50 in series [4] was 3.9 µg/mL (≈ 13.7 µM); in series [6], above 20 µg/mL; in series [7] it was above 20 µg/mL; in series [8], above 20 µg/mL; in series [9], above 20 µg/mL.
On to `COc1ccc(-c2cc(=O)c3c(O)c(OC)c(OC)cc3o2)cc1` [SALVIGENIN], for which the Activity result with TERT-RPE1, with MCF7 [1], in the series on Col2, with HUVEC, in the series with LNCaP [2] and with Lu1 [3] was “Not Active” throughout.
